In ChEMBL document CHEMBL4706573, “Synthesis and evaluation of thiophene based small molecules as potent inhibitors of Mycobacterium tuberculosis” (Eur J Med Chem, 2020):
The source made the active and inactive calls. The rule behind the calls is not given here.

Tested on: Mycobacterium tuberculosis
Assay: Antimycobacterial activity against INH-resistant Mycobacterium tuberculosis mc2497 after 10 to 14 days
Format: functional, organism-based
Conditions: time 10-14 day
In short: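 MIC99 determined in whole cells, tested in triplicate with INH as the positive control. Strains were wild-type, pMV306, pMV306-pks13 and INH-resistant mc2 497. Susceptibility was scored relative to the parental strain: S where the MIC99 was at most 2x the parental MIC99.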

| SMILES | Activity |
| --- | --- |
| COC(=O)c1cc(-c2ccc(F)cc2)sc1NC(=O)CCl | inactive |
| COC(=O)c1cc(-c2ccccc2)sc1NC(=O)CCl | inactive |
| CO[C@H]1/C=C/O[C@@]2(C)Oc3c(C)c(O)c4c(O)c(c(/C=N/N5CCN(C)CC5)c(O)c4c3C2=O)NC(=O)/C(C)=C\C=C\[C@H](C)[C@H](O)[C@@H](C)[C@@H](O)[C@@H](C)[C@H](OC(C)=O)[C@@H]1C [RIFAMPIN] | Active |
| COC(=O)c1cc(-c2cccc(F)c2)sc1NC(=O)CCl | inactive |
| COC(=O)c1cc(-c2ccc(C(F)(F)F)cc2)sc1NC(=O)CCl | inactive |
| CCOC(=O)c1cc(-c2ccccc2)sc1NC(=O)CBr | inactive |
| NNC(=O)c1ccncc1 [ISONIAZID] | inactive |
| COC(=O)c1cc(-c2cc(F)cc(F)c2)sc1NC(=O)CCl | inactive |
| COC(=O)c1ccsc1NC(=O)CCl | inactive |
| COC(=O)c1cc(-c2cc3ccccc3s2)sc1NC(=O)CCl | inactive |
